This note sets out measurements from ChEMBL document CHEMBL1177808, “Benzofuran-substituted urea derivatives as novel P2Y(1) receptor antagonists” (Bioorg Med Chem Lett, 2010).

Assay [1] has as its target T1, P2Y purinoceptor 1 (Homo sapiens, UniProt P47900). The assay is described as follows: Antagonist activity at P2Y1 expressed in HEK293 cells by FLIPR assay. In kind it is functional, cell-based. In outline:
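HEK-293 MSRII cells (endogenous P2Y1) grown in DMEM/F12 with 10% FBS, plated 20,000/well, cultured 48 h. Loaded with calcium 3 dye in HBSS pH 7.4 plus 2.5 mM probenecid, 1 h, 37 °C. Calcium flux read on FLIPR; IC50 from non-linear regression; at least three determinations.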

The target of assay [2] is T1, P2Y purinoceptor 1. The assay is described as follows: Displacement of [33P]2-MeS-ADP from human P2Y1 receptor expressed in human U2OS cells at 10 uM by scintillation counting. The assay is classed as cell-based. In outline: (§1)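 Membranes from BacMam-transduced U2OS cells expressing human P2Y1, 0.5 µg prebound to 0.5 mg WGA-SPA beads. Radioligand 150 pM [33P]-2-MeS-ADP in 15 mM Hepes, 145 mM NaCl, 0.1 mM MgCl2, 5 mM EDTA, 5 mM KCl, with test compound dilutions or DMSO. Incubated 1 h at room temperature, centrifuged at 2000g, SPA counts read. At least three determinations.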

The test system of assay [3] is Platelet. The assay is described as follows: Inhibition of ADP-mediated alpha granule release in human platelet assessed as inhibition of P-selectin expression at 10 uM by flow cytometry. The assay is classed as functional. The procedure, abridged: (§2)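 Human PRP from drug-free volunteers (EDTA 10 mM, 300g 4 min), diluted 1:50 in Hepes-modified Tyrode's buffer pH 7.4. Compound or DMSO added, then immediately ADP 300 nM for 5 min. PE-anti-CD62P for 15 min, fixed 30 min in 2% paraformaldehyde, P-selectin read by flow cytometry.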

Assay [4] deals with Platelet. The assay is described as follows: Inhibition of ADP-mediated alpha granule release in human platelet assessed as inhibition of P-selectin expression by flow cytometry. In kind it is functional, cell-based. The procedure, abridged: as §2
Assay [5] addresses T1, P2Y purinoceptor 1. The assay is described as follows: Displacement of [33P]2-MeS-ADP from human P2Y1 receptor expressed in human U2OS cells by scintillation counting. The assay is classed as cell-based. The procedure, abridged: as §1

Each structure is given as a SMILES string.

T1 sequence (P47900 whole entry): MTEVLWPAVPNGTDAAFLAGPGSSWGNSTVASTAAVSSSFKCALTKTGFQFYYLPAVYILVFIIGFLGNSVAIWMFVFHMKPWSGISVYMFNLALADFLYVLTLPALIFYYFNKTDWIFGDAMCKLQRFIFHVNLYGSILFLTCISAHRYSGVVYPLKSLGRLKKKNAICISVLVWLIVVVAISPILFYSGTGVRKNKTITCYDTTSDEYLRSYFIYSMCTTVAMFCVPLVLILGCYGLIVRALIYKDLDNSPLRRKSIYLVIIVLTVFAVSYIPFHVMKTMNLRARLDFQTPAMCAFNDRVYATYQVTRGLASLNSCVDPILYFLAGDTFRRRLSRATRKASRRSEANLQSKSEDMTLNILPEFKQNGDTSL

For `O=C(Nc1ccc(OC(F)(F)F)cc1)Nc1cccc2cc(-c3cccc(C(F)(F)F)c3)oc12`, the IC50 in assay [1] is over 25000 nM.
In assay [1], `CC(C)Oc1ccccc1-c1cc2cccc(NC(=O)Nc3ccc(OC(F)(F)F)cc3)c2o1` showed an IC50 of over 25000 nM.
For `CC(C)c1ccccc1-c1cc2cccc(NC(=O)Nc3ccc(C(C)(C)C)cc3)c2o1`, the inhibition in assay [2] was found to be 72%. Moreover, the IC50 amounted to 1300 nM in assay [1] and 300 nM in assay [4]. The inhibition at 10 µM in assay [3] worked out at 100%.
On to `O=C(Nc1ccc(OC(F)(F)F)cc1)Nc1cccc2cc(-c3ccccc3Cl)oc12`, for which the IC50 in assay [1] is over 25000 nM.
In assay [1], `CC(C)c1ccccc1-c1cc2cccc(NC(=O)Nc3ccc(OC(F)(F)F)cc3)c2o1` displayed an IC50 of 4000 nM. Further, in assay [5], affinity was put at a Ki of 600 nM. In assay [3], the inhibition at 10 µM was 49%.
In assay [1], `CC(C)c1ccccc1-c1cc2cccc(NC(=O)Nc3ccc(Cl)cc3)c2o1` displayed an IC50 of 2000 nM. The compound also showed a Ki in assay [5] of 760 nM.
Consider `CCCCCc1ccc(NC(=O)Nc2cccc3cc(-c4ccccc4C(C)C)oc23)cc1`, for which the IC50 in assay [1] was 630 nM. In addition, the Ki in assay [5] stood at 140 nM.
`Cc1ccc(NC(=O)Nc2cccc3cc(-c4ccccc4C(C)C)oc23)cc1C(F)(F)F`: in assay [2], the inhibition worked out at 69%. This compound also yielded an IC50 in assay [1] of 1600 nM. Also, the inhibition at 10 µM in assay [3] amounted to 79%.
In assay [1], `CC(C)(C)c1ccccc1-c1cc2cccc(NC(=O)Nc3ccc(OC(F)(F)F)cc3)c2o1` came in with an IC50 of 4000 nM. The compound also registered a Ki in assay [5] of 400 nM.
With `CCCCOc1ccc(NC(=O)Nc2cccc3cc(-c4ccccc4C(C)C)oc23)cc1`, in assay [1], the IC50 was 2000 nM. The same compound yielded a Ki in assay [5] of 640 nM.
In turn, `CC(C)c1ccccc1-c1cc2cccc(NC(=O)Nc3cccc(C(F)(F)F)c3)c2o1` registered an inhibition in assay [2] of 60%. In addition, in assay [1], the IC50 was found to be 5000 nM.
Regarding `CC(C)c1ccccc1-c1cc2cccc(NC(=O)Nc3ccc(N(C)C)cc3)c2o1`, half-maximal inhibition in assay [1] (IC50) was put at 15800 nM.
On to `O=C(Nc1ccc(OC(F)(F)F)cc1)Nc1cccc2cc(-c3ccccc3C(F)(F)F)oc12`, for which it took 6300 nM to reach half-maximal inhibition in assay [1] (IC50). This compound also had a Ki in assay [5] of 2500 nM.
